Assays:
[1] = Mole fraction of the IC50 concentration of compound divided by the total lipid concentration (1230 uM) in a chromogenic assay; format: functional
[2] = molecular target: T1, Phospholipase A2, membrane associated (Homo sapiens, UniProt P14555); assay: Inhibition of human nonpancreatic secretory Phospholipase A2 through chromogenic assay
T1 sequence (P14555 whole entry): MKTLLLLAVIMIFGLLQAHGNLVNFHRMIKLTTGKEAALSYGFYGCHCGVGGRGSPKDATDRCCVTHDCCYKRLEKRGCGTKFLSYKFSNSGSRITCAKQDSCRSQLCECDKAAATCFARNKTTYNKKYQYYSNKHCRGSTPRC

[3] = molecular target: T1, Phospholipase A2, membrane associated; assay: Inhibition of human nonpancreatic secretory Phospholipase A2 through DOC/PC assay
Method in brief: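 hnps-PLA2 (10 ng per tube; 3 nM) was preincubated with test compound in DMSO in pH 8 Tris buffer with 0.2 M NaCl, 2 mM CaCl2 and fatty-acid-free BSA. The substrate was sonicated mixed micelles (final 3 mM deoxycholate/1 mM PC) with [14C]-palmitoyl-oleoyl-PC. Reactions ran 1 h at 40 °C and were stopped with Dole reagent. Released [14C]oleic acid was extracted with heptane/silica and counted. IC50 was calculated against diluent controls.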

[4] = Mole fraction is the IC50 concentration divided by the total lipid concentration (4000 uM) in DOC/PC assay; format: functional
Method in brief: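 The value is a mole fraction: the DOC/PC assay IC50 (3 nM hnps-PLA2; 3 mM DOC/1 mM [14C]PC micelles; 1 h at 40 °C; released [14C]oleic acid counted) divided by the total lipid concentration of 4000 µM.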

Phospholipase A2 [5] = molecular target: T2, Phospholipase A2 (Homo sapiens, UniProt P04054); assay: Compound was evaluated to inhibit human secretory pancreatic Phospholipase A2
T2 sequence (P04054 whole entry): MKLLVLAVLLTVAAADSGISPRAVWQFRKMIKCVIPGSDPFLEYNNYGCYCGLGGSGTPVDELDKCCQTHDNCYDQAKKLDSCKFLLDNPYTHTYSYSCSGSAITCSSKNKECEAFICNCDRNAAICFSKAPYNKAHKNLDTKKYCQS

Cavia porcellus [6] = organism: Cavia porcellus; assay: Inhibition of Phospholipase A2 induced contraction of GP lung tissue; format: functional
Method in brief: (§1)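 Guinea pig lung pleural strips were contracted with either hnps-PLA2 or arachidonic acid, the latter serving as the control challenge for selectivity. Antagonism is given as KB.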

Phospholipase A2 [7] = molecular target: T2, Phospholipase A2; assay: Compound was tested for inhibition of human secretory pancreatic Phospholipase A2
[8] = molecular target: Phospholipase A2, major isoenzyme (Sus scrofa, UniProt P00592); assay: Compound was tested for inhibition of porcine secretory pancreatic Phospholipase A2
Phospholipase A2, major isoenzyme, sequence (P00592 whole entry): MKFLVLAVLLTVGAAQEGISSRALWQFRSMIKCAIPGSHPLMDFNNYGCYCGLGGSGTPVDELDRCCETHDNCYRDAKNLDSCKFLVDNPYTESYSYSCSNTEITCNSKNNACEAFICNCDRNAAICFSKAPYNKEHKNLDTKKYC

Cavia porcellus [9] = organism: Cavia porcellus; assay: Inhibition Arachidonic acid(AA) induced contraction of GP lung tissue; format: functional; method in brief: as §1
[10] = molecular target: T1, Phospholipase A2, membrane associated; assay: Compound was evaluated to inhibit human nonpancreatic secretory Phospholipase A2 through chromogenic assay; format: functional
Method in brief: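 Chromogenic hnps-PLA₂ hydrolysis assay with 16 nM enzyme and 1.23 mM (1230 µM) total lipid substrate. IC₅₀ was determined, and the mole-fraction value is the IC₅₀ divided by the total lipid concentration.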

**Q.** Which Mole fraction [1] does the source give for `CCc1c(C(=O)C(N)=O)c2c(NCC(=O)O)cccc2n1Cc1ccccc1` here?
**A.** 0.00081

**Q.** And the IC50 [2]?
**A.** 1000 nM

**Q.** Which Mole fraction [1] does the source give for `CCc1c(C(=O)C(N)=O)c2c(SCC(=O)O)cccc2n1Cc1ccccc1` here?
**A.** 0.00012

**Q.** And the IC50 [2]?
**A.** 145 nM

**Q.** What about the IC50 [3] of the same compound?
**A.** 210 nM

**Q.** What about the Mole fraction [4] of the same compound?
**A.** 5.3e-05

**Q.** Which Mole fraction [1] does the source give for `CCc1c(C(=O)C(N)=O)c2cc(OCCCC(=O)O)ccc2n1Cc1ccccc1` here?
**A.** 0.00017

**Q.** Which Mole fraction [1] does the source give for `Cc1c(C(=O)C(N)=O)c2c(OCCCC(=O)O)cccc2n1Cc1ccccc1-c1ccccc1` here?
**A.** 0.0002

**Q.** What about the IC50 [2] of the same compound?
**A.** 243 nM

**Q.** Which IC50 [2] does the source give for `CCc1c(C(=O)C(N)=O)c2c(N(CCC(=O)O)C(C)=O)cccc2n1Cc1ccccc1` here?
**A.** > 100000 nM

**Q.** Which Mole fraction [1] does the source give for `Cc1c(C(=O)C(N)=O)c2c(/C=C/C(=O)O)cccc2n1Cc1ccccc1` here?
**A.** 0.036

**Q.** What about the IC50 [2] of the same compound?
**A.** 46000 nM

**Q.** What about the IC50 (Phospholipase A2 [5]) of the same compound?
**A.** > 100000 nM

**Q.** Which Mole fraction [1] does the source give for `CCCc1c(C(=O)C(N)=O)c2c(OCC(=O)O)cccc2n1Cc1ccccc1-c1ccccc1` here?
**A.** 6.7e-05

**Q.** Which Mole fraction [1] does the source give for `CCc1c(C(=O)C(N)=O)c2c(OCC(=O)O)cccc2n1Cc1ccccc1Cc1ccccc1` here?
**A.** 3.3e-06

**Q.** What about the IC50 [2] of the same compound?
**A.** 4 nM

**Q.** What about the KB (Cavia porcellus [6]) of the same compound?
**A.** 0.052 µM

**Q.** And the IC50 [3]?
**A.** 4 nM

**Q.** And the IC50 (Phospholipase A2 [7])?
**A.** 62 nM

**Q.** And the Mole fraction [4]?
**A.** 1e-06

**Q.** What does the source list for `Cc1c(C(=O)C(N)=O)c2c(OCC(=O)O)cccc2n1Cc1ccccc1`?
**A.** Mole fraction [1]: 8.9e-06; IC50 [2]: 11 nM; KB (Cavia porcellus [6]): 0.14 µM; IC50 [3]: 19 nM; IC50 [8]: 15 nM; ED50 (Cavia porcellus [9]): >10000 nM; IC50 (Phospholipase A2 [7]): 761 nM; Mole fraction [4]: 4.8e-06

**Q.** Which Mole fraction [1] does the source give for `CCCc1ccc2c(c1OCC(=O)O)c(C(=O)C(N)=O)c(CC)n2Cc1ccccc1` here?
**A.** 0.0017

**Q.** And the IC50 [2]?
**A.** 2070 nM

**Q.** For `CCc1c(C(=O)C(N)=O)c2c(OC(C)C(=O)O)cccc2n1Cc1ccccc1` (centres undefined), which Mole fraction [1] is on record?
**A.** 8.9e-06

**Q.** What about the IC50 [2] of the same compound?
**A.** 11 nM

**Q.** And the KB (Cavia porcellus [6])?
**A.** 0.21 µM

**Q.** What about the IC50 [3] of the same compound?
**A.** 13 nM

**Q.** And the ED50 (Cavia porcellus [9])?
**A.** 3160 nM

**Q.** And the Mole fraction [4]?
**A.** 3.3e-06

**Q.** With `Cc1c(C(=O)C(N)=O)c2c(OCC(=O)O)cccc2n1Cc1ccccc1-c1ccccc1` as the compound, how does the Mole fraction [1] read?
**A.** 5e-06

**Q.** What about the IC50 [2] of the same compound?
**A.** 6 nM

**Q.** What about the KB (Cavia porcellus [6]) of the same compound?
**A.** 0.068 µM

**Q.** And the IC50 [3]?
**A.** 3 nM

**Q.** What about the IC50 [8] of the same compound?
**A.** 97 nM

**Q.** What about the ED50 (Cavia porcellus [9]) of the same compound?
**A.** >10000 nM

**Q.** What about the IC50 (Phospholipase A2 [7]) of the same compound?
**A.** 364 nM

**Q.** What about the Mole fraction [4] of the same compound?
**A.** 7.5e-07

**Q.** Which results are given for `COc1ccc2c(c1)c(C(=O)C(N)=O)c(C)n2Cc1ccccc1`?
**A.** Mole fraction [1]: 0.00012; IC50 [2]: 2560 nM

**Q.** With `CCc1c(C(=O)C(N)=O)c2c(OC(C)(C)C(=O)O)cccc2n1Cc1ccccc1` as the compound, how does the Mole fraction [1] read?
**A.** 2.1e-05

**Q.** And the IC50 [2]?
**A.** 25 nM

**Q.** And the KB (Cavia porcellus [6])?
**A.** 0.143 µM

**Q.** What about the IC50 [3] of the same compound?
**A.** 29 nM

**Q.** And the ED50 (Cavia porcellus [9])?
**A.** >30000 nM

**Q.** And the Mole fraction [4]?
**A.** 7.3e-06

**Q.** With `CCc1c(C(=O)C(N)=O)c2c(OCC(=O)O)cccc2n1S(=O)(=O)c1ccccc1` as the compound, how does the Mole fraction [1] read?
**A.** 2.3e-05

**Q.** What about the KB (Cavia porcellus [6]) of the same compound?
**A.** 0.316 µM

**Q.** What about the IC50 [10] of the same compound?
**A.** 28 nM

**Q.** With `Cc1c(C(=O)C(N)=O)c2c(OCC(=O)O)cccc2n1Cc1c(Cl)cccc1Cl` as the compound, how does the Mole fraction [1] read?
**A.** 5e-06

**Q.** What about the KB (Cavia porcellus [6]) of the same compound?
**A.** 0.077 µM

**Q.** What about the IC50 [3] of the same compound?
**A.** 22 nM

**Q.** And the ED50 (Cavia porcellus [9])?
**A.** >30000 nM

**Q.** And the Mole fraction [4]?
**A.** 5.5e-06

**Q.** For `Cc1c(C(=O)C(N)=O)c2c(OCC(=O)O)cccc2n1Cc1cccc(-c2ccccc2)c1`, which Mole fraction [1] is on record?
**A.** 7.3e-06

**Q.** And the IC50 [2]?
**A.** 9 nM

**Q.** What about the IC50 [3] of the same compound?
**A.** 8 nM

**Q.** And the IC50 [8]?
**A.** 7 nM

**Q.** And the IC50 (Phospholipase A2 [7])?
**A.** 570 nM

**Q.** What about the Mole fraction [4] of the same compound?
**A.** 2e-06

**Q.** Which results are given for `C=CCc1ccc2c(c1OCC(=O)O)c(C(=O)C(N)=O)c(CC)n2Cc1ccccc1`?
**A.** Mole fraction [1]: 0.013; IC50 [2]: 1620 nM

**Q.** Which results are given for `Cc1c(C(=O)C(N)=O)c2c(OC(C)C(=O)O)cccc2n1Cc1ccccc1` (centres undefined)?
**A.** Mole fraction [1]: 8.1e-06; IC50 [2]: 10 nM; KB (Cavia porcellus [6]): 0.145 µM; ED50 (Cavia porcellus [9]): >30000 nM; Mole fraction [4]: 2.3e-06

**Q.** With `Cc1c(C(=O)C(N)=O)c2c(O[C@H](C)C(=O)O)cccc2n1Cc1ccccc1` as the compound, how does the Mole fraction [1] read?
**A.** 8.9e-06

**Q.** And the IC50 [2]?
**A.** 11 nM

**Q.** What about the IC50 [3] of the same compound?
**A.** 6 nM

**Q.** And the Mole fraction [4]?
**A.** 1.5e-06

**Q.** For `Cc1c(C(=O)C(N)=O)c2c(OCC(=O)O)cccc2n1Cc1ccc(-c2ccccc2)cc1`, which Mole fraction [1] is on record?
**A.** 3.6e-05

**Q.** What about the IC50 [2] of the same compound?
**A.** 43 nM

**Q.** And the IC50 [3]?
**A.** 150 nM

**Q.** And the IC50 (Phospholipase A2 [7])?
**A.** 1090 nM

**Q.** And the Mole fraction [4]?
**A.** 3.8e-05

**Q.** Which Mole fraction [1] does the source give for `CCc1c(C(=O)C(N)=O)c2c(O[C@@H](C)C(=O)O)cccc2n1Cc1ccccc1` here?
**A.** 0.00011

**Q.** What about the IC50 [2] of the same compound?
**A.** 141 nM

— ChEMBL document CHEMBL1129458, “Indole inhibitors of human nonpancreatic secretory phospholipase A2. 3. Indole-3-glyoxamides” (J Med Chem, 1996)
